Test results taken from ChEMBL document CHEMBL1156631 (J Med Chem, 2008).
Values after ≈ are worked out from the molar mass of the structure shown.

Tests used:
[1] = target: T1, Cannabinoid receptor 2 (Rattus norvegicus) (UniProt Q9QZN9); experiment: Agonist activity at rat recombinant CB2 receptor expressed in CHO-K1 cells assessed as inhibition of forskolin-stimulated intracellular cAMP level relative to CP-55940; type: functional, cell-based
T1 sequence (whole entry): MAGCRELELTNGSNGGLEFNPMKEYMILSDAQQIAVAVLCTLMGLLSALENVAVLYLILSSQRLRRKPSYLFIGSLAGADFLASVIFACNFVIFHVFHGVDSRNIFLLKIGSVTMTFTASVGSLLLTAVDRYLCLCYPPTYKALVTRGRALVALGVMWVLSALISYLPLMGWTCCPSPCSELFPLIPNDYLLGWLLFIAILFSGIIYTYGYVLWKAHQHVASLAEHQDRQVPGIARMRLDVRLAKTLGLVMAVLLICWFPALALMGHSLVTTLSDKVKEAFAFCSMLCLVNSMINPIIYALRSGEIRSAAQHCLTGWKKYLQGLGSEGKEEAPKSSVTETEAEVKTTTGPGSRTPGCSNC
In short: (§1)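 CHO-K1 cells stably expressing human or rat CB1 or CB2 were used. Compounds were diluted from DMSO into HBSS/HEPES/BSA buffer containing 60 µM forskolin, then combined with 5000 cells/well plus Alexa647 anti-cAMP antibody, 1 h at room temperature. A biotinylated-cAMP detection mix was added for another 1 h. Emission at 665 nm gave concentration-response curves and EC50; Emax is expressed as a percentage of the reference agonist maximum.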

[2] = Solubility in simulated intestinal fluid; type: physicochemical; settings: read-out: Stability
Cannabinoid receptor 1 [3] = target: T2, Cannabinoid receptor 1 (Homo sapiens, UniProt P21554); experiment: Agonist activity at human recombinant CB1 receptor expressed in CHO-K1 cells assessed as inhibition of forskolin-stimulated intracellular cAMP level; type: functional, cell-based
In short: (§2)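 CHO-K1 cells stably expressing human or rat CB1 or CB2 were used. Compounds were diluted from DMSO into HBSS/HEPES/BSA buffer containing 60 µM forskolin, then combined with 5000 cells/well plus Alexa647 anti-cAMP antibody, 1 h at room temperature. A biotinylated-cAMP detection mix was added for another 1 h.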

Cannabinoid receptor 1 [4] = target: T2, Cannabinoid receptor 1; experiment: Agonist activity at human CB1 receptor expressed in Sf9 cells by GTP-europium binding assay
In short: (§3)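 Membranes were from Sf9 insect cells cotransfected with CB1 or CB2 plus Gαi3 (Bmax 1.7 pmol/mL). Compound (0.01 nM–10 µM, 1% DMSO final) was added to buffer with Hepes, BSA, 10 mM MgCl2, 150 mM NaCl, 5 µM GDP, 10 nM GTP-europium, saponin and membranes (CB1 4.5 µg/well, CB2 14 µg/well). 100% efficacy was set by 3 µM reference agonist.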

Cannabinoid receptor 2 [5] = target: T3, Cannabinoid receptor 2 (Homo sapiens, UniProt P34972); experiment: Agonist activity at human recombinant CB2 receptor expressed in CHO-K1 cells assessed as inhibition of forskolin-stimulated intracellular cAMP level relative to CP-55940; type: functional, cell-based; in short: as §1
Cannabinoid receptor 1 [6] = target: Cannabinoid receptor 1 (Rattus norvegicus, UniProt P20272); experiment: Agonist activity at rat recombinant CB1 receptor expressed in CHO-K1 cells assessed as inhibition of forskolin-stimulated intracellular cAMP level; type: functional, cell-based; in short: as §2
Cannabinoid receptor 2 [7] = target: T3, Cannabinoid receptor 2; experiment: Agonist activity at human recombinant CB2 receptor expressed in Sf9 cells by GTP-europium binding assay relative to CP-55940
In short: (§4)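 Membranes were from Sf9 insect cells cotransfected with CB1 or CB2 plus Gαi3 (Bmax 1.7 pmol/mL). Compound (0.01 nM–10 µM, 1% DMSO final) was added to buffer with Hepes, BSA, 10 mM MgCl2, 150 mM NaCl, 5 µM GDP, 10 nM GTP-europium, saponin and membranes (CB1 4.5 µg/well, CB2 14 µg/well). Incubation was 45 min at room temperature, then filtration and washing, with fluorescence read at 615 nm. 100% efficacy was set by 3 µM reference agonist.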

Cannabinoid receptor 1 [8] = target: T2, Cannabinoid receptor 1; experiment: Agonist activity at human recombinant CB1 receptor expressed in CHO-K1 cells assessed as inhibition of forskolin-stimulated intracellular cAMP level relative to CP-55940; type: functional, cell-based; in short: as §1
Cannabinoid receptor 2 [9] = target: T3, Cannabinoid receptor 2; experiment: Agonist activity at human recombinant CB2 receptor expressed in Sf9 cells by GTP-europium binding assay; in short: as §3
[10] = target: Cannabinoid receptor 1 (Rattus norvegicus) (UniProt P20272); experiment: Agonist activity at rat recombinant CB1 receptor expressed in CHO-K1 cells assessed as inhibition of forskolin-stimulated intracellular cAMP level relative to CP-55940; type: functional, cell-based; in short: as §1
Cannabinoid receptor 2 [11] = target: T4, Cannabinoid receptor 2 (Rattus norvegicus, UniProt Q9QZN9); experiment: Agonist activity at rat recombinant CB2 receptor expressed in CHO-K1 cells assessed as inhibition of forskolin-stimulated intracellular cAMP level; type: functional, cell-based; in short: as §1
T4 sequence (Q9QZN9 whole entry): T1 sequence (whole entry)

Cannabinoid receptor 2 [12] = target: T3, Cannabinoid receptor 2; experiment: Agonist activity at human recombinant CB2 receptor expressed in CHO-K1 cells assessed as inhibition of forskolin-stimulated intracellular cAMP level; type: functional, cell-based; in short: as §2
Cannabinoid receptor 1 [13] = target: T2, Cannabinoid receptor 1; experiment: Agonist activity at human recombinant CB1 receptor expressed in Sf9 cells by GTP-europium binding assay relative to CP-55940; in short: as §4
Rattus norvegicus [14] = experiment: Oral bioavailability in rat; type: ADME, organism-based; settings: in vivo
Rattus norvegicus [15] = experiment: (§5) AUC in rat at 10 mg/kg, po; type: ADME, organism-based, Plasma; design: dose 10 mg/kg, route oral; settings: in vivo
[16] = Metabolic stability in rat liver microsomes; type: ADME, Microsome; settings: read-out: Stability
[17] = Half life in rat at 10 mg/kg, po; type: ADME, organism-based; design: dose 10 mg/kg, route oral; settings: in vivo
[18] = Metabolic stability in human liver microsomes; type: ADME, Microsome; settings: read-out: Stability
Rattus norvegicus [19] = experiment: (§6) Oral bioavailability in rat at 10 mg/kg; type: ADME, organism-based; settings: in vivo
[20] = Cmax in rat at 10 mg/kg, po; type: ADME, organism-based; design: dose 10 mg/kg, route oral; settings: in vivo
Rattus norvegicus [21] = experiment: Clearance in rat at 0.5 mg/kg, iv; type: ADME, organism-based; design: dose 0.5 mg/kg, route intravenous; settings: in vivo
[22] = as §5; type: ADME, organism-based, Plasma; design: dose 10 mg/kg, route oral; settings: plasma
[23] = as §6; type: ADME, organism-based; settings: in vivo
Cannabinoid receptor 1 [24] = target: T2, Cannabinoid receptor 1; experiment: Binding affinity to CB1 receptor
Cannabinoid receptor 2 [25] = target: T3, Cannabinoid receptor 2; experiment: Binding affinity to CB2 receptor

Sequence of Cannabinoid receptor 1 (Rattus norvegicus, UniProt P20272) (P20272 whole entry): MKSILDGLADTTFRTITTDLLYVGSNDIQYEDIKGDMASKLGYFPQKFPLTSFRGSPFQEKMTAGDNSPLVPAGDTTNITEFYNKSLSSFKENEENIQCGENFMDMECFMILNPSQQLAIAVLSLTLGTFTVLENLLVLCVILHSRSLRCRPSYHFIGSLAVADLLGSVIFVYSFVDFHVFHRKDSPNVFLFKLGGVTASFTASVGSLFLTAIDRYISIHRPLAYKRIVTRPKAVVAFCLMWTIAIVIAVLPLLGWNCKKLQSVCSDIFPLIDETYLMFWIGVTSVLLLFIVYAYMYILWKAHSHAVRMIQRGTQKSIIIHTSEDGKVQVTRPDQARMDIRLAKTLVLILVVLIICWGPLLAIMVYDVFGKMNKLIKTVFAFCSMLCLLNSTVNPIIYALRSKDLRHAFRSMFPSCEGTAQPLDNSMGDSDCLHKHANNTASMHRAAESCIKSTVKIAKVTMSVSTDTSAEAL
Sequence of Cannabinoid receptor 1 (Rattus norvegicus) (P20272 whole entry): as above
T3 sequence (P34972 whole entry): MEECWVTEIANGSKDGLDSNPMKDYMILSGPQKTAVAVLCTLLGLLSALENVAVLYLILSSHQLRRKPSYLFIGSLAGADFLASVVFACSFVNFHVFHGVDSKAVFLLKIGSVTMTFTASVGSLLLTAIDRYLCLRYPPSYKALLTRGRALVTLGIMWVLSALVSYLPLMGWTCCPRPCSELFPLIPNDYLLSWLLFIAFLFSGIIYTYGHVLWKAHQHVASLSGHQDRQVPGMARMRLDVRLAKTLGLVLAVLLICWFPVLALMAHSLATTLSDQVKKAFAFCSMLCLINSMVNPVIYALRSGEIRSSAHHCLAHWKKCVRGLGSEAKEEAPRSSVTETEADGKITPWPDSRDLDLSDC
T2 sequence (P21554 whole entry): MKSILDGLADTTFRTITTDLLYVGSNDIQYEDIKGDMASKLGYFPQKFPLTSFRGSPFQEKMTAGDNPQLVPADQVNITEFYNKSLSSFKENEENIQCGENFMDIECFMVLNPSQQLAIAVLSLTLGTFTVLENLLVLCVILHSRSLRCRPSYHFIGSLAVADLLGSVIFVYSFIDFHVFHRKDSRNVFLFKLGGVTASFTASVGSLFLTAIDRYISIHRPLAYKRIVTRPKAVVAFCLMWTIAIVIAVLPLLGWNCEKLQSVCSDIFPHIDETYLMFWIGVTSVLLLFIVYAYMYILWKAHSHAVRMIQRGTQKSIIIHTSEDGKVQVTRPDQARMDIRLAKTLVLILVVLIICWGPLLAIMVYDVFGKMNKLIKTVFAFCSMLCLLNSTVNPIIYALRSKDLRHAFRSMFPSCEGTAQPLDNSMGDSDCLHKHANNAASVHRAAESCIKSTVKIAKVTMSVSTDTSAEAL

## Fc1ccc(-c2noc(CCCNc3cnc4ccc(OC(F)(F)F)cc4c3)n2)c(Cl)c1
[1]
  Emax: 130%
[2]
  solubility: 49 µg/mL (≈ 105 µM)
Cannabinoid receptor 1 [3]
  EC50: 850 nM
Cannabinoid receptor 1 [4]
  EC50: 1100 nM
Cannabinoid receptor 2 [5]
  Emax: 110%
Cannabinoid receptor 1 [6]
  EC50: 130 nM
Cannabinoid receptor 2 [7]
  Emax: 110%
Cannabinoid receptor 1 [8]
  Emax: 78%
Cannabinoid receptor 2 [9]
  EC50: 0.015 nM
[10]
  Emax: 120%
Cannabinoid receptor 2 [11]
  EC50: 1.3 nM
Cannabinoid receptor 2 [12]
  EC50: 2.3 nM
Cannabinoid receptor 1 [13]
  Emax: 81%

## CCn1c2ccccc2c2cc(NC(=O)CCc3nc(-c4ccccc4F)no3)ccc21
[1]
  Emax: 91%
Rattus norvegicus [14]
  F: 13%
Rattus norvegicus [15]
  AUC: 0.46 µg·h/mL
[2]
  solubility: 2 µg/mL (≈ 4.67 µM)
Cannabinoid receptor 1 [3]
  EC50: > 1000 nM
[16]
  microsomal CLint: 198 µL/min/mg
Cannabinoid receptor 1 [4]
  EC50: > 10000 nM
[17]
  half-life: 96 min
Cannabinoid receptor 2 [5]
  Emax: 93%
[18]
  microsomal CLint: 274 µL/min/mg
Cannabinoid receptor 1 [6]
  EC50: > 1000 nM
Cannabinoid receptor 2 [7]
  Emax: 100%
Rattus norvegicus [19]
  F: 13%
[20]
  Cmax: 100 ng/mL
Cannabinoid receptor 2 [11]
  EC50: 33 nM
Rattus norvegicus [21]
  CL: 1.2 L/h/kg

## Fc1ccc(-c2noc(CCCNc3cnc4ccc(Cl)cc4c3)n2)c(Cl)c1
[1]
  Emax: 90%
[22]
  AUC: 43000 ng·h/mL
[2]
  solubility: 87 µg/mL (≈ 208 µM)
Cannabinoid receptor 1 [3]
  EC50: 560 nM
Cannabinoid receptor 1 [4]
  EC50: 220 nM
[17]
  half-life: 306 min
Cannabinoid receptor 2 [5]
  Emax: 94%
Cannabinoid receptor 1 [6]
  EC50: 77 nM
Cannabinoid receptor 2 [7]
  Emax: 110%
Cannabinoid receptor 1 [8]
  Emax: 88%
Cannabinoid receptor 2 [9]
  EC50: 1.7 nM
[10]
  Emax: 85%
[23]
  bioavailability: < 100%
[20]
  Cmax: 8400 ng/mL
Cannabinoid receptor 2 [11]
  EC50: 1.3 nM
Cannabinoid receptor 2 [12]
  EC50: 2.2 nM
Cannabinoid receptor 1 [13]
  Emax: 51%

## O=C(CCc1nc(-c2ccc(F)cc2Cl)no1)Nc1ccc(C(F)(F)F)cc1Cl
[22]
  AUC: 460 ng·h/mL
Cannabinoid receptor 1 [4]
  EC50: > 10000 nM
[17]
  half-life: 96 min
Cannabinoid receptor 2 [7]
  Emax: 41%
Cannabinoid receptor 2 [9]
  EC50: 370 nM
[23]
  bioavailability: 13%
[20]
  Cmax: 100 ng/mL

## N#Cc1cc(NC(=O)CCc2nc(-c3ccc(F)cc3Cl)no2)cnc1OCC(F)(F)F
[1]
  Emax: 100%
[22]
  AUC: 21000 ng·h/mL
[2]
  solubility: 24 µg/mL (≈ 51.1 µM)
Cannabinoid receptor 1 [3]
  EC50: > 1000 nM
Cannabinoid receptor 1 [4]
  EC50: > 10000 nM
[17]
  half-life: 186 min
Cannabinoid receptor 2 [5]
  Emax: 97%
Cannabinoid receptor 1 [6]
  EC50: > 1000 nM
Cannabinoid receptor 2 [7]
  Emax: 110%
Cannabinoid receptor 2 [9]
  EC50: 14 nM
[23]
  bioavailability: 36%
[20]
  Cmax: 3400 ng/mL
Cannabinoid receptor 2 [11]
  EC50: 3.1 nM
Cannabinoid receptor 2 [12]
  EC50: 31 nM

## O=C(CCc1nc(-c2ccc(F)cc2Cl)no1)Nc1cnc2ccc(Cl)cc2c1
[1]
  Emax: 97%
Cannabinoid receptor 1 [3]
  EC50: 710 nM
[16]
  microsomal CLint: < 100 µL/min/mg
Cannabinoid receptor 1 [4]
  EC50: 0.9 nM
Cannabinoid receptor 2 [5]
  Emax: 99%
[18]
  microsomal CLint: < 100 µL/min/mg
Cannabinoid receptor 1 [6]
  EC50: 130 nM
Cannabinoid receptor 2 [7]
  Emax: 110%
Cannabinoid receptor 1 [8]
  Emax: 57%
Cannabinoid receptor 2 [9]
  EC50: 1400 nM
[10]
  Emax: 99%
Cannabinoid receptor 2 [11]
  EC50: 11 nM
Cannabinoid receptor 2 [12]
  EC50: 0.5 nM
Cannabinoid receptor 1 [13]
  Emax: 82%

## Cc1ccc2c(=O)c(C(=O)NC3CCCCC3)cn(Cc3ccc(F)cc3)c2n1
Cannabinoid receptor 1 [24]
  Ki: 15 nM
Cannabinoid receptor 2 [25]
  Ki: 5.5 nM

## O=C(CCc1nc(-c2ccc(F)cc2Cl)no1)Nc1nnc(N2CCCCC2)s1
[1]
  Emax: 98%
Cannabinoid receptor 1 [3]
  EC50: > 1000 nM
[16]
  microsomal CLint: < 100 µL/min/mg
Cannabinoid receptor 1 [4]
  EC50: 211 nM
Cannabinoid receptor 2 [5]
  Emax: 98%
[18]
  microsomal CLint: < 100 µL/min/mg
Cannabinoid receptor 1 [6]
  EC50: 220 nM
Cannabinoid receptor 2 [7]
  Emax: 98%
Cannabinoid receptor 1 [8]
  Emax: 38%
Cannabinoid receptor 2 [9]
  EC50: 1.2 nM
[10]
  Emax: 87%
Cannabinoid receptor 2 [11]
  EC50: 1.1 nM
Cannabinoid receptor 2 [12]
  EC50: 0.8 nM
Cannabinoid receptor 1 [13]
  Emax: 47%

## O=C(CCc1nc(-c2ccc(F)cc2Cl)no1)Nc1cnc2ncc(Cl)cc2c1
[1]
  Emax: 100%
Cannabinoid receptor 1 [3]
  EC50: > 1000 nM
[16]
  microsomal CLint: < 100 µL/min/mg
Cannabinoid receptor 1 [4]
  EC50: 2300 nM
Cannabinoid receptor 2 [5]
  Emax: 97%
[18]
  microsomal CLint: < 100 µL/min/mg
Cannabinoid receptor 1 [6]
  EC50: 220 nM
Cannabinoid receptor 2 [7]
  Emax: 110%
Cannabinoid receptor 1 [8]
  Emax: 30%
Cannabinoid receptor 2 [9]
  EC50: 3.3 nM
[10]
  Emax: 100%
Cannabinoid receptor 2 [11]
  EC50: 0.4 nM
Cannabinoid receptor 2 [12]
  EC50: 0.6 nM
Cannabinoid receptor 1 [13]
  Emax: 43%
